MsrA inh = bovine MsrA enzyme inhibitors, primary screen, biochemical, absorbance, HTS. inhibition, % at 15.5 µM. hit rate 0.75% among 360,000. AID 651718, 2012. purified bovine MsrA, absorbance read-out; in the data active = inhibition above about 4.5%;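 also: 0% = vehicle wells with enzyme and 100% = reference inhibitor wells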
MsrA act = bovine MsrA enzyme activators, primary screen, biochemical, absorbance, HTS. Methionine sulfoxide reductase A (Bos taurus). activation, % at 10.6 µM. AID 602163, 2012. purified bovine MsrA, absorbance read-out. hit rate 0.3% among 360,000; in the data active = activation above about 7.5%;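 also: 0% = vehicle and 100% = reference activator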
HGIII-sPLA2 inh = human group III sPLA2 inhibitors, primary screen, biochemical, QFRET, BODIPY PC-A2 liposome substrate | hit rate 0.56% among 370,000 | inhibition, % at 12.2 µM | QFRET BODIPY PC-A2 liposome hydrolysis, fluorescence;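 active = inhibition above mean plus 3 SD of compounds lying within the high and low control bounds, cut at about 19% in these data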;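 also: 0% = median of test compound wells and 100% = no enzyme DMSO wells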
ARFGAP1 inhibitor = inhibitors of rat ARFGAP1 GAP activity, primary screen, biochemical, fluorescence polarization, GDP tracer; ADP-ribosylation factor GTPase-activating protein 1 (Rattus norvegicus), Q62848; Arfgap1-stimulated ARF1 GTP hydrolysis, GDP FP detection; inhibition, % at 16.5 µM; hit rate 0.26% among 360,000; AID 651572, 2012;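 active = inhibition above a per-plate limit, mean inhibition of low control wells plus 3 SD, cut at about 25% in these data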;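 also: 0% = DMSO wells with enzyme and 100% = wells lacking Arfgap1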
Target sequence (Q62848 1-136 limits assumed): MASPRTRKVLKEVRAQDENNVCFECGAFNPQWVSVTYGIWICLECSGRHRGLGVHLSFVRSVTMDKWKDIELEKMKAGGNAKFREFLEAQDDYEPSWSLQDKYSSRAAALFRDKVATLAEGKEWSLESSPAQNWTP
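System: truncated rat Arfgap1 GAP domain / Benchmarks: high control wells lacking Arfgap1, low control full reaction with DMSO / Times: compound-enzyme preincubation 20 min, reaction 120 min, detection 60 min, 25 °C / Repeats: one replicate per compound / Also added: human ARF1(Δ1-17)-GTP substrate / Measured by: Tracer-displacement fluorescence polarization with EDTA stop, 620/688 nm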
ASAP1 inh = inhibitors of human ASAP1 ArfGAP activity, primary screen, biochemical, fluorescence polarization; AID 624377, 2012; hit rate 0.19% among 360,000; Arf-GAP with SH3 domain, ANK repeat and PH domain-containing protein 1 (Homo sapiens), …; ASAP1-stimulated ARF1 GTP hydrolysis, GDP FP detection; inhibition, % at 16.5 µM; in the data active = inhibition above about 25%;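 also: 0% = vehicle with enzyme and substrate and 100% = no enzyme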
Target sequence (Q9ULH1 325-724 limits assumed): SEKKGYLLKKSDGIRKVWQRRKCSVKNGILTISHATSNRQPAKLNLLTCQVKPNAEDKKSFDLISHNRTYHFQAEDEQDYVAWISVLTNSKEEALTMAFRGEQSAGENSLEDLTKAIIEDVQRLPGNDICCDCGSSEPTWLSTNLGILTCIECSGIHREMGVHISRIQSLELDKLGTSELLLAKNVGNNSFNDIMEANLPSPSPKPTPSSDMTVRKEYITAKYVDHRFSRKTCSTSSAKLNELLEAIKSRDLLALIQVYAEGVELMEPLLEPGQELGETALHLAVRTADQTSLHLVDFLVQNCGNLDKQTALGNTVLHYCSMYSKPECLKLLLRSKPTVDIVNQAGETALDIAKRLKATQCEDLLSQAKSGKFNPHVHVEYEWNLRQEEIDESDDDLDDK
NR1D1 modulator = modulators of Rev-erb alpha DNA binding, primary screen, biochemical, FITC-DNA, fluorescence polarization, uHTS; Nuclear receptor subfamily 1 group D member 1 (Homo sapiens), P20393; Rev-erbα–FITC-DNA binding, 90 min; activity, % at 10 µM; hit rate 0.79% among 370,000;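 active = activity above about 14%, limit read from the data; passing the limit was not always enough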;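 also: 0% = DMSO wells with 35 nM protein and 100% = DMSO wells with 750 nM protein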
* = called active by the depositor; · = no result shown. Shown are actives, neighbours in structure and some others; about 2.7% of the full set was active somewhere.

SMILES | MsrA inh | MsrA act | HGIII-sPLA2 inh | ARFGAP1 inhibitor | ASAP1 inh | NR1D1 modulator
CC(C)CSc1nnc(-c2ccco2)n1C | · | · | 0 | · | · | 3
O=C(N[C@H](Cc1ccccc1)C(=O)NCc1cccc2ccccc12)[C@H]1O[C@@H](n2ccc(=O)[nH]c2=O)[C@H](O)[C@@H]1O | 0 | · | -6 | -8 | 2 | -2
Cc1ccc2c(=O)n3c(nc2c1)C(C)NC(=O)c1cccnc1-3 (centres undefined) | 0 | -1 | 3 | 8 | 4 | 0
O=C1NC(Cc2ccccc2)c2nc3cc(F)ccc3c(=O)n2-c2ncccc21 (centres undefined) | 0 | -2 | 7 | 15 | 9 | -3
CN(Cc1ccccc1)C1=CC(=[N+]2CCCCC2)CC(C)(C)C1 | 4.7* | -18 | 1 | -3 | 10 | 0
CCCCNC(=S)N/N=C/c1ccc(C#N)cc1 | 4.7* | -2 | -3 | 2 | -7 | 3
CCCCC(CC)CN=C(N)NC(N)=NCCCCCCN=C(N)NC(N)=NCC(CC)CCCC (centres undefined) | · | 9.7* | · | · | · | ·
CCO[C@@H](Cc1ccc(OCCc2ccc(OS(C)(=O)=O)cc2)cc1)C(=O)O | · | · | · | · | · | -4
O=c1oc(C2(O)CCCCC2)cc2ccccc12 | 1 | -7 | 11 | 4 | -6 | 8
COc1cccc2sc(Nc3nc(-c4cc5ccccc5oc4=O)cs3)nc12 | 1 | -3 | -4 | 30* | 23 | -33
O=[N+]([O-])c1ccc(O)c(C=Nc2cccc3ccccc23)c1 | 2 | 0 | -7 | -8 | 12 | 8
O=C(NCc1cccnc1)c1cc(C2CCCN(C(=O)c3cccs3)C2)on1 (centres undefined) | 1 | -2 | 4 | 4 | -8 | -1
O=C(c1cccc(F)c1)N1CCCC(c2nc(-c3cccs3)no2)C1 (centres undefined) | · | · | -4 | · | · | 9
Cc1ccc(NC(=O)OCCCN2C(=O)CCC23CCC(C)CC3)cc1C (centres undefined) | · | · | -10 | · | · | 1
COc1nccnc1NS(=O)(=O)c1ccc(NS(=O)(=O)c2ccc(NC(C)=O)cc2)cc1 | 1 | 0 | 1 | 2 | 5 | 4
COc1ccc(Cn2c(/C=C/c3ccccc3)nc3ccccc32)cc1 | 2 | -4 | -1 | 12 | -1 | 3
CC(=O)c1ccc(N2CCN(C(=O)C(=O)c3c(C)[nH]c4ccccc34)CC2)cc1 | 4.6* | -6 | -11 | -5 | 15 | -1
CCOC(=O)Cn1cc(CN2CCS(=O)(=O)N(Cc3ccc(Cl)cc3)C(C(=O)OC)C2)nn1 (centres undefined) | · | · | 6 | · | · | -5
COc1ccccc1NCc1nc2ccccc2n1C | · | · | 2 | · | · | 15
Cc1sc2nc(SCC(=O)NCc3ccco3)n(C)c(=O)c2c1C | 0 | 5 | -2 | -8 | -4 | 3
COc1ccc(N/C=C\C(=O)c2ccc3c(c2)OCO3)cc1OC | 1 | 0 | 1 | -1 | -7 | -7
CCCC(=O)OC12CCCN(C1)/C(=C/c1cccc(N(C)C)c1)C2 (centres undefined) | · | · | 5 | · | · | 2
Cc1csc(NC(=O)/C=C/c2ccc3c(c2)OCO3)n1 | 4.6* | -9 | 3 | 3 | -2 | -6
O=c1cnnc(N/N=C/c2cccs2)[nH]1 | 4.6* | -4 | 0 | 4 | 5 | -10
COc1cc2c(cc1NC(=O)CSc1nnc(-c3ccccc3F)n1-c1ccc(C)cc1)oc1ccccc12 | · | · | 13 | · | · | 5
SMILES | MsrA inh | MsrA act | HGIII-sPLA2 inh | ARFGAP1 inhibitor | ASAP1 inh | NR1D1 modulator
O=Cc1ccc(C(=O)OCC(=O)N2CCCC2)cc1 | 0 | 1 | 11 | -12 | -4 | 0
C#CCNC(=O)C[C@@H]1C[C@@](CCC(=O)OCC)(C(=O)OCC)C2=CCCCN2C1=O | · | · | 8 | · | · | -5
O=C1N(CCCO)CCC12CCCCC2 | · | · | 9 | · | · | 6
Cc1ccc(Cc2c(-c3ccc(Cl)cc3)nc3c(C)cc(Br)cn23)cc1 | 0 | -2 | -17 | -16 | 9 | 4
CCCC(=O)NC(c1ccc(Cl)cc1Cl)c1ccc2cccnc2c1O (centres undefined) | -1 | -5 | 26* | 4 | 8 | -2
O=C(Nc1cccnc1)c1ccc([N+](=O)[O-])s1 | 2 | 13* | -1 | 0 | -9 | -17
CN(C)c1ccc(C=c2c3ccccc3n3c2c2ccccc2[n+]3C)cc1 | 2 | -4 | -30 | 95* | 59* | -34
COc1ccc(CNC(=O)c2cc(-c3ccco3)on2)cc1 | 1 | 22* | 4 | -10 | -1 | 3
CC1Cc2cc(/C=C3/SC(N4CCC(C(N)=O)CC4)=NC3=O)ccc2O1 (centres undefined) | 4.6* | -3 | -3 | 2 | -4 | -8
Cc1ccc(NC(=O)/C=C/c2ccco2)nc1 | 5.0* | -5 | 3 | -10 | -9 | -7
COc1ccc(-c2nc3ncccc3o2)cc1NC(=O)c1ccco1 | 4.6* | -4 | 4 | -4 | 5 | 2
O=C(OCc1cn(Cc2cccc(F)c2)nn1)N1CCCCC1 | · | · | 5 | · | · | 4
Cc1cc(C)nc(N/N=C/c2cc(C)n(CC(F)(F)F)c2C)n1 | 4.6* | -3 | 8 | -7 | -2 | -5
COC(=O)C[C@H]1CC[C@@H]2[C@H](COc3ccc(NC(=O)NCc4ccccc4)cc3C(=O)N2C)O1 | · | · | -12 | · | · | 9
Cc1ccc(C(=O)Nc2ccc([N+](=O)[O-])cn2)o1 | 4.6* | -3 | 4 | 10 | 17 | -6
Cc1c(C)c2c(OCC(=O)NCC(=O)NCC(=O)O)cc3c(c2oc1=O)CCC(C)(C)O3 | 4.5* | -4 | -1 | -2 | -6 | -3
COc1ccc(NC(=O)c2nnn(CC(=O)Nc3ccc4c(c3)OCO4)c2N)cc1OC | 1 | -1 | -2 | 4 | -4 | 3
CC(Nc1cc(N2CCN(C(=O)C(C)(C)C)CC2)ccc1[N+](=O)[O-])c1ccccc1 (centres undefined) | 11* | -2 | -7 | -4 | 4 | -2
COc1ccc(/C=C/c2nc3ccccc3n2C)cc1 | 5.5* | -14 | -10 | -9 | 11 | -1
CCOC(=O)C1=CCC(c2cc3ccccc3[nH]2)NC1 (centres undefined) | 1 | · | -1 | 11 | -8 | -1
CCC(C)NC(=O)CNc1nnnn1-c1ccccc1 (centres undefined) | · | · | -2 | · | · | -2
C[C@@H]1CN([C@H](C)CO)C(=O)c2cc(NC(=O)Nc3ccc(C(F)(F)F)cc3)ccc2O[C@H]1CN(C)S(=O)(=O)c1cccs1 | -1 | -8 | -35 | 11 | 26* | -1
